Results: ChEMBL document CHEMBL1629684, “Effects of ravuconazole treatment on parasite load and immune response in dogs experimentally infected with Trypanosoma cruzi” (Antimicrob Agents Chemother, 2010)
The source made the active and inactive calls.

Legend:
[1] = tested on: Canis familiaris; assay: Toxicity in mongrel dog infected with Trypanosoma cruzi Berenice-78 assessed as weight loss at 7 mg/kg, po BID for 90 days started 12 to 22 days postinfection measured after 6 months; type: organism-based, Canis lupus familiaris; design: dose 7 mg/kg, route oral; details: in vivo, 4383 h
Summary of the method: (§1)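 Body weight gain, in kg, was recorded for infected dogs 1 day and 6 months after the end of oral b.i.d. treatment. Treated animals were compared with infected untreated and noninfected control groups.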

[2] = tested on: Trypanosoma cruzi; assay: Antitrypanosomal activity against Trypanosoma cruzi Berenice-78 infected in mongrel dog assessed as reduction in parasite-induced intrafascicular collagen deposition in right atrium at 7 mg/kg, po BID after 180 days […]; type: functional, organism-based; design: dose 7 mg/kg; details: Cardiac atrium
[3] = tested on: Trypanosoma cruzi; assay: Antimicrobial activity against Trypanosoma cruzi Berenice-78 infected in mongrel dog assessed as suppression of microbial proliferation at 7 mg/kg, po BID started 12 to 22 days postinfection measured after 1 day; type: functional, organism-based; design: dose 7 mg/kg
Summary of the method: (§2)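 Mongrel dogs, 4 months old, dewormed and vaccinated, were inoculated with 2.0 × 10^3 bloodstream trypomastigotes/kg. Oral b.i.d. (q12h) dosing began 12 to 22 days postinfection, once parasitemia appeared. Dosing ran 90 days at 12 mg/kg and 60 days at 7 mg/kg, with 5 dogs per group. Parasitemia was read by fresh-blood examination of marginal ear vein blood from day 10 of infection until parasites were undetectable.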

[4] = tested on: Canis familiaris; assay: Immunostimulatory activity in mongrel dog infected with Trypanosoma cruzi Berenice-78 assessed as reduction in INFgamma production in right atrium at 7 mg/kg, po BID after 180 days by semiquantitative RT-PCR; type: functional, organism-based; design: dose 7 mg/kg; details: Canis lupus familiaris, Cardiac atrium
Summary of the method: (§3)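 Dogs were euthanized 6 months after the end of treatment. RNA was extracted from the right atrium with acid guanidinium thiocyanate-phenol-chloroform. One microgram was DNase treated and reverse transcribed with oligo(dT) for 1 h at 42°C. IFN-γ or IL-10 cDNA was amplified with 1.5 mM MgCl2: 94°C 5 min, n cycles of 94/57/72°C, final extension 72°C 6 min. Expression was scored semiquantitatively against infected untreated and noninfected dogs.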

[5] = tested on: Canis familiaris; assay: Toxicity in mongrel dog infected with Trypanosoma cruzi Y assessed as weight loss at po BID for 90 days started 12 to 22 days postinfection measured after 1 day; details: in vivo, 24 h
[6] = tested on: Trypanosoma cruzi; assay: Antimicrobial activity against Trypanosoma cruzi Y infected in mongrel dog assessed as survival of dog at 7 mg/kg, po BID started 12 to 22 days postinfection measured after 1 day; type: functional
Summary of the method: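 Four-month-old mongrel dogs (five per group) received 2.0 × 10^3 Y or Berenice-78 bloodstream trypomastigotes/kg. Oral dosing began 12–22 days postinfection, when parasitemia was detected by fresh blood examination: 12 mg/kg q12h for 90 days, or 7 mg/kg q12h for 60 days. Ear-vein blood was checked from day 10. Mortality was expressed as the cumulative percentage of dead animals.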

[7] = tested on: Trypanosoma cruzi; assay: Antimicrobial activity against Trypanosoma cruzi Y infected in mongrel dog assessed as parasite level in blood of dog at 12 mg/kg, po BID started 12 to 22 days postinfection measured after 30 days by PCR analysis; type: functional
Summary of the method: (§4)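 Blood PCR for T. cruzi on treated dogs (n = 5 per group) at 1 and 6 months posttreatment. Each reaction took 2 μl blood DNA template in Tris-HCl pH 9.0, 75 mM KCl, 3.5 mM MgCl2 and 0.2 mM dNTPs. Cycling was 95°C 5 min, then 2 cycles annealing at 30°C, 33 cycles at 40°C, and 72°C 5 min. Products were run on 6% polyacrylamide and silver stained. Reported as rate of positive animals.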

[8] = tested on: Canis familiaris; assay: Toxicity in mongrel dog infected with Trypanosoma cruzi Y assessed as weight loss at 12 mg/kg, po BID for 90 days started 12 to 22 days postinfection measured after 1 day; type: organism-based, Canis lupus familiaris; design: dose 12 mg/kg, route oral; details: in vivo, 24 h; summary of the method: as §1
[9] = tested on: Canis familiaris; assay: Toxicity in mongrel dog infected with Trypanosoma cruzi Berenice-78 assessed as weight loss at 12 mg/kg, po BID for 90 days started 12 to 22 days postinfection measured after 6 months; type: organism-based, Canis lupus familiaris; design: dose 12 mg/kg, route oral; details: in vivo, 4383 h; summary of the method: as §1
[10] = tested on: Trypanosoma cruzi; assay: Antitrypanosomal activity against Trypanosoma cruzi Berenice-78 infected in mongrel dog assessed as reduction in parasite-induced intrafascicular collagen deposition in right atrium at 12 mg/kg, po BID after 180 days […]; type: functional, organism-based; design: dose 12 mg/kg; details: Cardiac atrium
[11] = tested on: Canis familiaris; assay: Immunostimulatory activity in mongrel dog infected with Trypanosoma cruzi Berenice-78 assessed as reduction in INFgamma production in right atrium at 12 mg/kg, po BID after 180 days by semiquantitative RT-PCR; type: functional, organism-based; design: dose 12 mg/kg; details: Canis lupus familiaris, Cardiac atrium; summary of the method: as §3
[12] = tested on: Canis familiaris; assay: Immunostimulatory activity in mongrel dog infected with Trypanosoma cruzi Y assessed as production of antibody IgG at 12 mg/kg, po BID for 90 days measured up to 30 days by ELISA; type: functional, organism-based; design: dose 12 mg/kg; details: Canis lupus familiaris
Summary of the method: (§5)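 Serum was taken before inoculation and then monthly until 6 months posttreatment, and stored at −80°C. ELISA plates were coated with alkaline extract of Y-strain parasites grown to exponential phase in LIT medium. Bound total IgG or IgG2 was detected with peroxidase-labeled anti-dog conjugates and read at 490 nm. Cutoff was the mean absorbance of 10 uninfected dogs plus 2 SD.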

[13] = tested on: Trypanosoma cruzi; assay: Antimicrobial activity against Trypanosoma cruzi Y infected in mongrel dog assessed as suppression of microbial proliferation at 12 mg/kg, po BID started 12 to 22 days postinfection measured after 1 day; type: functional, organism-based; design: dose 12 mg/kg; summary of the method: as §2
[14] = tested on: Canis familiaris; assay: Immunostimulatory activity in mongrel dog infected with Trypanosoma cruzi Y assessed as production of antibody IgG at 7 mg/kg, po BID for 90 days measured up to 30 days by ELISA; type: functional, organism-based; design: dose 7 mg/kg; details: Canis lupus familiaris; summary of the method: as §5
[15] = tested on: Canis familiaris; assay: Immunostimulatory activity in mongrel dog infected with Trypanosoma cruzi Y assessed as production of antibody IgG2 at 7 mg/kg, po BID for 90 days measured up to 30 days by ELISA; type: functional, organism-based; design: dose 7 mg/kg; details: Canis lupus familiaris; summary of the method: as §5
[16] = tested on: Canis familiaris; assay: Toxicity in mongrel dog infected with Trypanosoma cruzi Y assessed as weight loss at 7 mg/kg, po BID for 90 days started 12 to 22 days postinfection measured after 6 months; type: organism-based, Canis lupus familiaris; design: dose 7 mg/kg, route oral; details: in vivo, 4383 h; summary of the method: as §1
[17] = tested on: Trypanosoma cruzi; assay: Antimicrobial activity against Trypanosoma cruzi Berenice-78 infected in mongrel dog assessed as parasite level in blood of dog at 12 mg/kg, po BID started 12 to 22 days postinfection measured after 30 days by PCR analysis; type: functional
Summary of the method: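 Mongrel dogs (4 months old, five per group) were inoculated with 2.0 × 10^3 Berenice-78 bloodstream trypomastigotes/kg and dosed orally at 12 mg/kg q12h for 90 days, beginning 12–22 days postinfection once parasitemia appeared. Blood was sampled 1 month after treatment. PCR used 2 μl blood DNA, 35 cycles with annealing at 30°C then 40°C, and polyacrylamide gel with silver staining.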

[18] = tested on: Trypanosoma cruzi; assay: Antimicrobial activity against Trypanosoma cruzi Berenice-78 infected in mongrel dog assessed as parasite level in blood of dog at 12 mg/kg, po BID started 12 to 22 days postinfection measured after 6 months by PCR analysis; type: functional; summary of the method: as §4
[19] = tested on: Canis familiaris; assay: Immunostimulatory activity in mongrel dog infected with Trypanosoma cruzi Berenice-78 assessed as reduction in IL10 production in right atrium at 12 mg/kg, po BID after 180 days by semiquantitative RT-PCR; type: functional, organism-based; design: dose 12 mg/kg; details: Canis lupus familiaris, Cardiac atrium; summary of the method: as §3
[20] = tested on: Trypanosoma cruzi; assay: Antimicrobial activity against Trypanosoma cruzi Berenice-78 infected in mongrel dog assessed as suppression of microbial proliferation at 12 mg/kg, po BID started 12 to 22 days postinfection measured after 1 day; type: functional, organism-based; design: dose 12 mg/kg; summary of the method: as §2
[21] = tested on: Canis familiaris; assay: Immunostimulatory activity in mongrel dog infected with Trypanosoma cruzi Berenice-78 assessed as production of antibody IgG at 12 mg/kg, po BID for 90 days measured up to 30 days by ELISA; type: functional, organism-based; design: dose 12 mg/kg; details: Canis lupus familiaris; summary of the method: as §5

C[C@@H](c1nc(-c2ccc(C#N)cc2)cs1)[C@](O)(Cn1cncn1)c1ccc(F)cc1F [RAVUCONAZOLE]
Activity [1]: Non-toxic | Activity [2]: Active | Activity [3]: Non-toxic | Activity [4]: Active | Activity [5]: Non-toxic | Activity [6]: 100% | Activity [7]: 80% | Activity [8]: Non-toxic | Activity [9]: Non-toxic | Activity [10]: Active | Activity [11]: Active | Activity [12]: Active | Activity [13]: Non-toxic | Activity [14]: Active | Activity [15]: Active | Activity [16]: Non-toxic | Activity [17]: 100% | Activity [18]: 80% | Activity [19]: Active | Activity [20]: Non-toxic | Activity [21]: Active
